{"data": "Published values gathered from unrelated publications", "target": "Myosin-IIIb (MYO3B, Homo sapiens, UniProt Q8WXR4)", "Residues used in one study (Q8WXR4 1-1341)": "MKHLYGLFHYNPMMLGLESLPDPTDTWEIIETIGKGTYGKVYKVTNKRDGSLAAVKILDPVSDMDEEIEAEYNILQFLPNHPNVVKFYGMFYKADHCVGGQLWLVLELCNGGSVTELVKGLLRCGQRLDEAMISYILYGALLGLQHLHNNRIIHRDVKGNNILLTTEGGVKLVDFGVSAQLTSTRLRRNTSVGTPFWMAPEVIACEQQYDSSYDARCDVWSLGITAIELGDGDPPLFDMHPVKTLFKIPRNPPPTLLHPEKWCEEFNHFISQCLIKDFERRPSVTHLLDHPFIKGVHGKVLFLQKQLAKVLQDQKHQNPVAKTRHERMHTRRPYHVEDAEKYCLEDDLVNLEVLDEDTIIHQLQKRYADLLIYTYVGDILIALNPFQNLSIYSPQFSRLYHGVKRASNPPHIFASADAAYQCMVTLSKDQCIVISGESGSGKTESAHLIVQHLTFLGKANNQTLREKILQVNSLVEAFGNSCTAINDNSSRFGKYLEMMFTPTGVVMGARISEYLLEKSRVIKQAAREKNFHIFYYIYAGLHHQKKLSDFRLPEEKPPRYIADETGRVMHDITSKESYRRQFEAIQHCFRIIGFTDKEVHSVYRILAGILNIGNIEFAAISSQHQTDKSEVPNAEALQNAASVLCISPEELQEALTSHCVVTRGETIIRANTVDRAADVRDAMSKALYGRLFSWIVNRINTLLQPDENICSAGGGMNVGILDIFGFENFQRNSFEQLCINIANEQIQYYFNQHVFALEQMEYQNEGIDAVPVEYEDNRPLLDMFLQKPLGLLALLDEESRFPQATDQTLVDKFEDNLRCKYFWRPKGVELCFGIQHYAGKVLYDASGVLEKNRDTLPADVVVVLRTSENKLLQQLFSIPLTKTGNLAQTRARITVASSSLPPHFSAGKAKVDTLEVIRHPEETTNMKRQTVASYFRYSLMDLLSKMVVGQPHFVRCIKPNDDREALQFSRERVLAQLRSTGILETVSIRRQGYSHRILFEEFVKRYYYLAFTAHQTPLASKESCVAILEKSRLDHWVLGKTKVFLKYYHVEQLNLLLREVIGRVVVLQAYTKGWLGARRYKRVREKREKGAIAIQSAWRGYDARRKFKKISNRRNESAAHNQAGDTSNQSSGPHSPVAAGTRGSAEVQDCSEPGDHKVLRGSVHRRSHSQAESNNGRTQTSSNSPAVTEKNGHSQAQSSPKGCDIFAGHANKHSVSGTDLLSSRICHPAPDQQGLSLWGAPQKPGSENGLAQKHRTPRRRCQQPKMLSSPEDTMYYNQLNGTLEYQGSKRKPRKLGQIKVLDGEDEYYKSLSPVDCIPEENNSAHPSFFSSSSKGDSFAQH", "note": "Each line is one published result; the experiments were not run side by side."}
{"Structure (SMILES)": "O=C(c1ccc(Nc2ncc(Cl)c(-c3cc4ccccc4s3)n2)cc1)N1CCC(N2CCCC2)CC1", "test": "binding, competition with immobilised ligand", "conditions": "1 µM", "remaining binding [%]": 100}
{"Structure (SMILES)": "COc1ccnn2ncc(-c3ccnc(N(C)C)n3)c12", "test": "binding", "conditions": "1 µM", "remaining binding [%]": 100}
{"Structure (SMILES)": "COc1cnc(Nc2cccc(S(N)(=O)=O)c2)nc1N1CCN(c2ccccc2)CC1", "test": "binding, competition with immobilised ligand", "conditions": "1 µM", "remaining binding [%]": 100}
{"Structure (SMILES)": "C[C@H](c1ccc(F)cc1)N(Cc1cccc(C(=O)O)c1)C(=O)c1cnc2ccccc2c1", "test": "binding, competition with immobilised ligand", "conditions": "1 µM", "remaining binding [%]": 100}
{"Structure (SMILES)": "O=C(NCCCN1CCOCC1)c1ccc(Nc2ncc(Cl)c(-c3ccc(Cl)s3)n2)cc1", "test": "binding, competition with immobilised ligand", "conditions": "1 µM", "remaining binding [%]": 100}
{"Structure (SMILES)": "O=C(N[C@H]1CCCCC/C=C\\C2C[C@@]2(C(=O)O)NC(=O)[C@@H]2C[C@@H](Oc3ccncc3)CN2C1=O)OC1CCCC1 (stereo partly drawn)", "test": "binding, competition with immobilised ligand", "conditions": "1 µM", "remaining binding [%]": 38}
{"Structure (SMILES)": "CN(c1nccc(-c2cnn3ncccc23)n1)C1CC1", "test": "binding", "conditions": "1 µM", "remaining binding [%]": 83}
{"Structure (SMILES)": "CCC(=O)N[C@H]1CC[C@@H](C(=O)N(C)c2ccc(-c3nc4ccccc4o3)cc2)C1", "test": "cell-free assay, competition with immobilised ligand", "conditions": "1 µM", "remaining binding [%]": 98}
{"Structure (SMILES)": "COc1cnc(Nc2cccc(S(N)(=O)=O)c2)nc1N1CCN(c2ccccc2)C(=O)C1", "test": "binding, competition with immobilised ligand", "conditions": "1 µM", "remaining binding [%]": 94}
{"Structure (SMILES)": "CN(C)c1nccc(-c2cnn3ncccc23)n1", "test": "binding", "conditions": "1 µM", "remaining binding [%]": 100}
{"Structure (SMILES)": "CS(=O)(=O)c1cc(C2(NC(=O)c3cncc4c3cnn4-c3ccc(F)cc3)CC2)ccn1", "test": "cell-free assay, competition with immobilised ligand", "conditions": "1 µM", "remaining binding [%]": 100}
{"Structure (SMILES)": "C=CC(=O)N1CCC(C(=O)NCC(=O)N2CCN(c3nc(-c4cnc(N)nc4C(F)F)nc(N4CCOCC4)n3)CC2)CC1", "test": "binding, competition with immobilised ligand", "conditions": "1 µM", "remaining binding [%]": 96}
{"Structure (SMILES)": "N#CC1(c2ccccn2)CCN(Cc2cc(C(=O)N3CCCC3)c(=O)n3ccccc23)CC1", "test": "cell-free assay, competition with immobilised ligand", "conditions": "1 µM", "remaining binding [%]": 100}
{"Structure (SMILES)": "C[C@@H]1CCN(c2nccc(-c3cnn4ncccc34)n2)C1", "test": "binding", "conditions": "1 µM", "remaining binding [%]": 100}
{"Structure (SMILES)": "C[C@@H](c1ccc(-n2cnc3c(N)ncnc32)cc1)N1CCc2nn(C)c(Cc3ccccc3)c2C1=O", "test": "binding, competition with immobilised ligand", "conditions": "0.1 µM", "remaining binding [%]": 77}
{"Structure (SMILES)": "Cc1cnc(Nc2ccc(C(=O)N3CCC(N4CCCC4)CC3)cc2)nc1-c1cc2ccccc2s1", "test": "binding, competition with immobilised ligand", "conditions": "1 µM", "remaining binding [%]": 100}
{"Structure (SMILES)": "CN(CCCC(F)(F)F)c1nccc(-c2cnn3ncccc23)n1", "test": "binding", "conditions": "1 µM", "remaining binding [%]": 92}
{"Structure (SMILES)": "COc1ncc2cc3ccccc3nc2c1C#N", "test": "binding, competition with immobilised ligand", "conditions": "5 µM", "remaining binding [%]": 96}
{"Structure (SMILES)": "CC1=C(C#N)C(c2ccc3c(c2)c(NC(=O)c2ccccc2C)nn3C)C(C#N)=C(C)N1", "test": "binding, competition with immobilised ligand", "conditions": "1 µM", "remaining binding [%]": 100}
{"Structure (SMILES)": "CN(C)c1ncc(F)c(-c2cnn3ncccc23)n1", "test": "binding", "conditions": "1 µM", "remaining binding [%]": 100}
{"Structure (SMILES)": "O=C(Nc1c[nH]nc1C(=O)NC1CCNCC1)c1cc(F)cc(F)c1", "test": "binding, competition with immobilised ligand", "conditions": "1 µM", "remaining binding [%]": 100}
